Source: ChEMBL document CHEMBL1124456, “Synthesis and structure-activity relationship of substituted tetrahydro- and hexahydro-1,2-benzisothiazol-3-one 1,1-dioxides and thiadiazinones: potential anxiolytic agents” (J Med Chem, 1989)

How the values were obtained:
[1] = molecular target: D(2) dopamine receptor (Rattus norvegicus) (UniProt P61169); test: Inhibition of [3H]spiperone binding to Dopamine receptor D2 of rat limbic structures; format: tissue-based; parameters: concentration or dose not given beside the values; settings: Limbic system, concentration not given here
Rattus norvegicus [2] = species: Rattus norvegicus; test: Anti-psychotic activity from the ability to block discrete trial conditioned avoidance response (CAR) of rats.; format: functional
Summary of the method: (§1)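 Discrete-trial conditioned avoidance in male CD rats kept at about 400–450 g body weight. Dosing was ip or po, 30 min before testing, with at least five rats per dose (20 or 40 mg/kg, or a dose range). Computer recorded intertrial, avoidance and escape responses and no-response trials. Avoidance-block trials were taken as % of total trials, with control avoidance set at 100%. AB50 came from a least-squares dose-effect regression line.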

[3] = molecular target: D(2) dopamine receptor (Rattus norvegicus) (UniProt P61169); test: Inhibition of [3H]-spiperone binding to dopamine receptor D2 of rat limbic structures at 1 uM.; settings: Limbic system
Rattus norvegicus [4] = test: Compound was tested for antagonism of apomorphine-induced climbing behavior, after intraperitoneal dosing.; format: functional; settings: ip
Rattus norvegicus [5] = test: Compound was tested for antagonism of apomorphine-induced stereotyped behavior, after intraperitoneal dosing.; format: functional; settings: ip
Summary of the method: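 High-dose apomorphine-induced stereotyped behavior procedure. Test agents were given ip at doses up to 60 mg/kg.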

[6] = molecular target: T1, 5-hydroxytryptamine receptor 1A (Rattus norvegicus, UniProt P19327); test: In vitro ability to inhibit [3H]-8-OH-DPAT binding to 5-hydroxytryptamine 1A receptor of rat hippocampus. and the value ranges from 16 - 27; format: tissue-based
T1 sequence (P19327 whole entry): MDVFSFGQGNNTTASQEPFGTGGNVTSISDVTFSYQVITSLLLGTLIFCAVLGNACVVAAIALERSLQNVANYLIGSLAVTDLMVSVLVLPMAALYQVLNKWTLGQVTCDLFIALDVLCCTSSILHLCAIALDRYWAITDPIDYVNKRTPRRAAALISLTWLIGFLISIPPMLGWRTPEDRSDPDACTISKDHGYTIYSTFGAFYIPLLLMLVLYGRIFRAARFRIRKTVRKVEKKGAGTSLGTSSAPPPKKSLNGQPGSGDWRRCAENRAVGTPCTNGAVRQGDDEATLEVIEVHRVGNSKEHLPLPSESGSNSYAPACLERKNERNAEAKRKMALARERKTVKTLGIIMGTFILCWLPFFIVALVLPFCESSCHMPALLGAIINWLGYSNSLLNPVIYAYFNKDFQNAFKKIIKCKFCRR

[7] = molecular target: T2, 5-hydroxytryptamine receptor 1A (Rattus norvegicus) (UniProt P19327); test: In vitro ability to inhibit [3H]8-OH-DPAT binding to 5-hydroxytryptamine 1A receptor of rat hippocampus at 1 uM; format: tissue-based
T2 sequence (whole entry): T1 sequence (P19327 whole entry)

[8] = molecular target: T2, 5-hydroxytryptamine receptor 1A (Rattus norvegicus); test: In vitro ability to inhibit [3H]-8-OH-DPAT binding to 5-hydroxytryptamine 1A receptor of rat hippocampus at 1 uM; format: tissue-based
Rattus norvegicus [9] = species: Rattus norvegicus; test: Anti psychotic activity was evaluated from the ability to block discrete trial conditioned avoidance response (CAR) of rats. (95%CI); 39 to 53; format: functional; summary of the method: as §1
[10] = molecular target: T2, 5-hydroxytryptamine receptor 1A (Rattus norvegicus); test: In vitro ability to inhibit [3H]-8-OH-DPAT binding to 5-hydroxytryptamine 1A receptor of rat hippocampus.; format: tissue-based; settings: concentration not given here
[11] = molecular target: T1, 5-hydroxytryptamine receptor 1A; test: In vitro ability to inhibit [3H]8-OH-DPAT binding to 5-hydroxytryptamine 1A receptor of rat hippocampus and the value ranges from 12 to 17.; format: tissue-based

Chain of D(2) dopamine receptor (Rattus norvegicus) (P61169 whole entry): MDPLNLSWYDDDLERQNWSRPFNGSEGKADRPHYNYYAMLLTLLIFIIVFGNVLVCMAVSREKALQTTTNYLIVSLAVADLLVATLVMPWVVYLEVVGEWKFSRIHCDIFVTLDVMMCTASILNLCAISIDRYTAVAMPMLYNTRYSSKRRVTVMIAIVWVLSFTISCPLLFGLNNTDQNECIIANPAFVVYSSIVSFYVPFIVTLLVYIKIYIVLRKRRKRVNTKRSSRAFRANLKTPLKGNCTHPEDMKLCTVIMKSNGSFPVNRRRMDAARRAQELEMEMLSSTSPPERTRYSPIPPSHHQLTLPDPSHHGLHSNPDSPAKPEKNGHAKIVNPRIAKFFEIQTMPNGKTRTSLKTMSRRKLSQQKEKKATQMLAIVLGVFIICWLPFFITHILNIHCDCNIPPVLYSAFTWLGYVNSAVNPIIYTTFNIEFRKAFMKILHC

## Cl.Cl.O=C1c2ccccc2S(=O)(=O)N1CCCCN1CC2CN(Cc3ccccc3)CC2C1 (centres undefined)
[1]
  inhibition: 8%
Rattus norvegicus [2]
  AB50: >40 mg/kg

## Cl.Cl.O=C1C2C3CCC(O3)C2S(=O)(=O)N1CCCCN1CCN(c2ncccn2)CC1 (centres undefined)
[3]
  inhibition: 0%
Rattus norvegicus [2]
  AB50: >40 mg/kg
Rattus norvegicus [4]
  ED50: 16 mg/kg
Rattus norvegicus [5]
  ED50: 34 mg/kg

## Cl.Cl.O=C1N(CCCCN2CCN(c3ncccn3)CC2)S(=O)(=O)NC12CCCCC2
Rattus norvegicus [2]
  AB50: 40 mg/kg

## Cl.O=C1C2C3CCC(C4CC43)C2S(=O)(=O)N1CCCCN1CCN(c2ncccn2)CC1 (centres undefined)
[6]
  Ki: 21 nM
[1]
  inhibition: 70%
Rattus norvegicus [2]
  AB50: 40 mg/kg

## Cl.Cl.O=c1c2ccccc2[s+]([O-])n1CCCCN1CCN(c2ncccn2)CC1 (centres undefined)
[7]
  inhibition: 43%
[3]
  inhibition: 3%
Rattus norvegicus [2]
  AB50: 40 mg/kg

## Cl.O=C1C2C3CCC(C3)C2S(=O)(=O)N1CCCCN1CCN(c2cncc(Cl)n2)CC1 (centres undefined)
[8]
  inhibition: 51%
[1]
  inhibition: 32%
Rattus norvegicus [9]
  AB50: 45 mg/kg

## Cl.O=C1c2cscc2S(=O)(=O)N1CCCCN1CCN(c2nccnc2Cl)CC1
Rattus norvegicus [2]
  AB50: >40 mg/kg

## Cl.O=C1c2ccccc2S(=O)(=O)N1CCCCN1CCn2cccc2C1
[1]
  inhibition: 0%
Rattus norvegicus [2]
  AB50: >40 mg/kg

## Cl.O=C1c2cscc2S(=O)(=O)N1CCCCN1CCN(c2cncc(Cl)n2)CC1
Rattus norvegicus [2]
  AB50: >40 mg/kg

## Cl.Cn1nnnc1N1CCN(CCCCN2C(=O)c3ccccc3S2(=O)=O)CC1
[10]
  inhibition: 52%
[3]
  inhibition: 14%
Rattus norvegicus [2]
  AB50: 40 mg/kg

## Cl.O=C1c2ccccc2S(=O)(=O)N1CCCCN1CCN(c2cncc(Cl)n2)CC1
[1]
  inhibition: 6%
Rattus norvegicus [2]
  AB50: 40 mg/kg

## Cl.Cl.O=C1C2C3C=CC(C4CC34)C2S(=O)(=O)N1CCCCN1CCN(c2ncccn2)CC1 (centres undefined)
Rattus norvegicus [2]
  AB50: 40 mg/kg

## Cl.O=C1C2C3CCC(CC3)C2S(=O)(=O)N1CCCCC1CCN(c2cncc(Cl)n2)CC1 (centres undefined)
[8]
  inhibition: 7%
[1]
  inhibition: 0%
Rattus norvegicus [2]
  AB50: >40 mg/kg

## Cl.Cl.Cl.O=C1C2C3C=CC(C3)C2S(=O)(=O)N1CCCCN1CCN(c2ccc(Cl)nn2)CC1 (centres undefined)
[1]
  inhibition: 3%
Rattus norvegicus [2]
  AB50: >40 mg/kg

## Cl.Cl.Cl.O=C1C2C3C=CC(C3)C2S(=O)(=O)N1CCCCN1CCN(c2cncc(Cl)n2)CC1 (centres undefined)
[1]
  inhibition: 1%
Rattus norvegicus [2]
  AB50: 40 mg/kg

## Cl.Cl.O=C1C2C3C=CC(C3)C2S(=O)(=O)N1CCCCN1CCN(c2cccc(C(F)(F)F)c2)CC1 (centres undefined)
[11]
  Ki: 15 nM
Rattus norvegicus [2]
  AB50: 51 mg/kg

## CC1=C(C)CC2C(C1)C(=O)N(CCCCN1CCN(c3ncccn3)CC1)S2(=O)=O.Cl.Cl (centres undefined)
[1]
  inhibition: 21%
Rattus norvegicus [2]
  AB50: 40 mg/kg

## Cl.O=C1C2C3C=CC(C3)C2S(=O)(=O)N1CCCCc1ccncc1 (centres undefined)
[1]
  inhibition: 1%
Rattus norvegicus [2]
  AB50: 40 mg/kg
